In ChEMBL document CHEMBL4725486, “Effects of C-Terminal B-Chain Modifications in a Relaxin 3 Agonist Analogue” (ACS Med Chem Lett, 2020):

What was measured:
Relaxin-3 receptor 1 [1] = biological target: T1, Relaxin-3 receptor 1 (Homo sapiens, UniProt Q9NSD7); experiment: Displacement of Eu-labeled H3B1-22R from RXFP3 (unknown origin) stably expressed in CHO-K1 cells by competition binding assay; assay type: cell-based
T1 sequence (Q9NSD7 whole entry): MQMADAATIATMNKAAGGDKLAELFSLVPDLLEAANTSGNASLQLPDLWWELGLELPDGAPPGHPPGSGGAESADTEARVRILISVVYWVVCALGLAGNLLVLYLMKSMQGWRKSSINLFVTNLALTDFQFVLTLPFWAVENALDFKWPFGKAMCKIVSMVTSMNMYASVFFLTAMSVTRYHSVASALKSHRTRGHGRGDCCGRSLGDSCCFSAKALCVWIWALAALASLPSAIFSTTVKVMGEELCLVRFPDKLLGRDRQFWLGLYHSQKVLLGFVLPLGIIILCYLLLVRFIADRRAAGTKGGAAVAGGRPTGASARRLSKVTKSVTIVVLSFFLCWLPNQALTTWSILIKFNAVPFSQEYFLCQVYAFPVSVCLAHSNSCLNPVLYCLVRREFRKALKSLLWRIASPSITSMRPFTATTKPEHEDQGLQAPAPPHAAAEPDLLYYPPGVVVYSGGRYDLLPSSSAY
Procedure, shortened: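 Competition binding used europium-labeled H3 B1-22R as the labeled ligand on CHO-RXFP3 cells, with peptides as competitors. pKi values were pooled from 3–4 independent experiments.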

Relaxin-3 receptor 1 [2] = biological target: T1, Relaxin-3 receptor 1; experiment: Agonist activity at RXFP3 (unknown origin) stably expressed in CHO-K1 cells co-transfected with pCRE assessed as inhibition of forskolin-induced cAMP accumulation measured after 6 hrs by beta-galactosidase reporter gene assay; assay type: functional, cell-based
Procedure, shortened: (§1)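 Cells were CHO lines expressing RXFP3 or RXFP4, which couple to Gi/o. Agonist action was read as inhibition of forskolin-stimulated cAMP in a reporter gene assay after 6 h stimulation. pEC50 values were pooled from 3–4 independent experiments.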

Relaxin-3 receptor 2 = Relaxin-3 receptor 2 (Homo sapiens, UniProt Q8TDU9); experiment: Agonist activity at RXFP4 (unknown origin) stably expressed in CHO cells co-transfected with pCRE assessed as inhibition of forskolin-induced cAMP accumulation measured after 6 hrs by beta-galactosidase reporter gene assay; assay type: functional, cell-based; procedure, shortened: as §1
Relaxin-3 receptor 2, sequence (Q8TDU9 whole entry): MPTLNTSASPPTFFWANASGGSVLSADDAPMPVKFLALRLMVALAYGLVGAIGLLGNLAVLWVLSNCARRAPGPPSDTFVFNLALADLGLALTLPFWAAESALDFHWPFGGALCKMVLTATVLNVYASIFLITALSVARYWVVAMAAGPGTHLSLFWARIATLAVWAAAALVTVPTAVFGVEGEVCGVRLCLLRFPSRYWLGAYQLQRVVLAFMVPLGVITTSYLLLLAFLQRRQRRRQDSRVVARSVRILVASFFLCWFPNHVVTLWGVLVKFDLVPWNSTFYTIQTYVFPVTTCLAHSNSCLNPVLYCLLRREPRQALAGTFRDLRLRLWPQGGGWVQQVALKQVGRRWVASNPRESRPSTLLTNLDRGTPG

Row | Ki (Relaxin-3 receptor 1 [1]) [nM] | EC50 (Relaxin-3 receptor 1 [2]) [nM] | EC50 (Relaxin-3 receptor 2) [nM] | SMILES
1 | 186 | 4.37 | 7.08 | CC[C@H](C)[C@@H]1NC(=O)[C@H](CCC(=O)O)NC(=O)[C@H](CO)NC(=O)[C@H](CCCCN)NC(=O)[C@H](CO)NC(=O)[C@H](C)NC(=O)CNC(=O)[C@H](Cc2c[nH]c3ccccc23)NC(=O)[C@H](CCCCN)NC(=O)[C@@H](N)CSSC[C@@H](C(=O)NCC(=O)NCC(=O)N[C@@H](CO)C(=O)N[C@@H](CCCNC(=N)N)C(=O)N[C@@H](Cc2c[nH]c3ccccc23)C(=O)O)NC(=O)[C@H]([C@@H](C)O)NC(=O)[C@H](Cc2ccccc2)NC(=O)[C@H]([C@@H](C)CC)NC(=O)[C@H](C(C)C)NC(=O)[C@H](CCCNC(=N)N)NC(=O)[C@H]([C@@H](C)CC)NC(=O)[C@H](Cc2ccccc2)NC(=O)[C@H](CCC(=O)O)NC(=O)[C@H](CCCNC(=N)N)NC(=O)CNC(=O)[C@@H](NC(=O)[C@H](CC(C)C)NC(=O)[C@H](CCCNC(=N)N)NC(=O)[C@@H](NC(=O)CNC(=O)[C@H](Cc2ccc(O)cc2)NC(=O)[C@@H]2CCCN2C(=O)[C@H](C)NC(=O)[C@H](C)NC(=O)[C@H](CCCNC(=N)N)N[C@@H](Cc2c[nH]c3ccccc23)C(=O)OC[C@H](NC(C)=O)C(N)=O)C(C)C)CSSC[C@@H](C(=O)O)NC(=O)[C@H](CC(C)C)NC(=O)[C@H](CO)NC(=O)[C@H](CO)NC1=O
2 | 191 | 15.8 | 14.5 | CC[C@H](C)[C@@H]1NC(=O)[C@H](CCC(=O)O)NC(=O)[C@H](CO)NC(=O)[C@H](CCCCN)NC(=O)[C@H](CO)NC(=O)[C@H](C)NC(=O)CNC(=O)[C@H](Cc2c[nH]c3ccccc23)NC(=O)[C@H](CCCCN)NC(=O)[C@@H](N)CSSC[C@@H](C(=O)NCC(=O)NCC(=O)N[C@@H](CO)C(=O)N[C@@H](CCCNC(=N)N)C(=O)N[C@@H](Cc2c[nH]c3ccccc23)C(=O)O)NC(=O)[C@H]([C@@H](C)O)NC(=O)[C@H](Cc2ccccc2)NC(=O)[C@H]([C@@H](C)CC)NC(=O)[C@H](C(C)C)NC(=O)[C@H](CCCNC(=N)N)NC(=O)[C@H]([C@@H](C)CC)NC(=O)[C@H](Cc2ccccc2)NC(=O)[C@H](CCC(=O)O)NC(=O)[C@H](CCCNC(=N)N)NC(=O)CNC(=O)[C@@H](NC(=O)[C@H](CC(C)C)NC(=O)[C@H](CCCNC(=N)N)NC(=O)[C@@H](NC(=O)CNC(=O)[C@H](Cc2ccc(O)cc2)NC(=O)[C@@H]2CCCN2C(=O)[C@H](C)NC(=O)[C@H](C)NC(=O)[C@H](CCCNC(=N)N)N[C@@H](Cc2c[nH]c3ccccc23)C(N)=O)C(C)C)CSSC[C@@H](C(=O)O)NC(=O)[C@H](CC(C)C)NC(=O)[C@H](CO)NC(=O)[C@H](CO)NC1=O

The next lines start with the compound.

Row | SMILES | Ki (Relaxin-3 receptor 1 [1]) [nM] | EC50 (Relaxin-3 receptor 1 [2]) [nM] | EC50 (Relaxin-3 receptor 2) [nM]
3 | CC[C@H](C)[C@@H]1NC(=O)[C@H](CCC(=O)O)NC(=O)[C@H](CO)NC(=O)[C@H](CCCCN)NC(=O)[C@H](CO)NC(=O)[C@H](C)NC(=O)CNC(=O)[C@H](Cc2c[nH]c3ccccc23)NC(=O)[C@H](CCCCN)NC(=O)[C@@H](N)CSSC[C@@H](C(=O)NCC(=O)NCC(=O)N[C@@H](CO)C(=O)N[C@@H](CCCNC(=N)N)C(=O)N[C@@H](Cc2c[nH]c3ccccc23)C(=O)O)NC(=O)[C@H]([C@@H](C)O)NC(=O)[C@H](Cc2ccccc2)NC(=O)[C@H]([C@@H](C)CC)NC(=O)[C@H](C(C)C)NC(=O)[C@H](CCCNC(=N)N)NC(=O)[C@H]([C@@H](C)CC)NC(=O)[C@H](Cc2ccccc2)NC(=O)[C@H](CCC(=O)O)NC(=O)[C@H](CCCNC(=N)N)NC(=O)CNC(=O)[C@@H](NC(=O)[C@H](CC(C)C)NC(=O)[C@H](CCCNC(=N)N)NC(=O)[C@@H](NC(=O)CNC(=O)[C@H](Cc2ccc(O)cc2)NC(=O)[C@@H]2CCCN2C(=O)[C@H](C)NC(=O)[C@H](C)NC(=O)[C@H](CCCNC(=N)N)N[C@@H](Cc2c[nH]c3ccccc23)C(=O)O)C(C)C)CSSC[C@@H](C(=O)O)NC(=O)[C@H](CC(C)C)NC(=O)[C@H](CO)NC(=O)[C@H](CO)NC1=O | 45.7 | 6.17 | 6.92
4 | CC[C@H](C)[C@@H]1NC(=O)[C@H](CCC(=O)O)NC(=O)[C@H](CO)NC(=O)[C@H](CCCCN)NC(=O)[C@H](CO)NC(=O)[C@H](C)NC(=O)CNC(=O)[C@H](Cc2c[nH]c3ccccc23)NC(=O)[C@H](CCCCN)NC(=O)[C@@H](N)CSSC[C@@H](C(=O)NCC(=O)NCC(=O)N[C@@H](CO)C(=O)N[C@@H](CCCNC(=N)N)C(=O)N[C@@H](Cc2c[nH]c3ccccc23)C(=O)O)NC(=O)[C@H]([C@@H](C)O)NC(=O)[C@H](Cc2ccccc2)NC(=O)[C@H]([C@@H](C)CC)NC(=O)[C@H](C(C)C)NC(=O)[C@H](CCCNC(=N)N)NC(=O)[C@H]([C@@H](C)CC)NC(=O)[C@H](Cc2ccccc2)NC(=O)[C@H](CCC(=O)O)NC(=O)[C@H](CCCNC(=N)N)NC(=O)CNC(=O)[C@@H](NC(=O)[C@H](CC(C)C)NC(=O)[C@H](CCCNC(=N)N)NC(=O)[C@@H](NC(=O)CNC(=O)[C@H](Cc2ccc(O)cc2)NC(=O)[C@@H]2CCCN2C(=O)[C@H](C)NC(=O)[C@H](C)NC(=O)[C@H](CCCNC(=N)N)N[C@H](COC(N)=O)Cc2c[nH]c3ccccc23)C(C)C)CSSC[C@@H](C(=O)O)NC(=O)[C@H](CC(C)C)NC(=O)[C@H](CO)NC(=O)[C@H](CO)NC1=O | 110 | 6.17 | 19.5
5 | CC[C@H](C)[C@@H]1NC(=O)[C@H](CCC(=O)O)NC(=O)[C@H](CO)NC(=O)[C@H](CCCCN)NC(=O)[C@H](CO)NC(=O)[C@H](C)NC(=O)CNC(=O)[C@H](Cc2c[nH]c3ccccc23)NC(=O)[C@H](CCCCN)NC(=O)[C@@H](N)CSSC[C@@H](C(=O)NCC(=O)NCC(=O)N[C@@H](CO)C(=O)N[C@@H](CCCNC(=N)N)C(=O)N[C@@H](Cc2c[nH]c3ccccc23)C(=O)O)NC(=O)[C@H]([C@@H](C)O)NC(=O)[C@H](Cc2ccccc2)NC(=O)[C@H]([C@@H](C)CC)NC(=O)[C@H](C(C)C)NC(=O)[C@H](CCCNC(=N)N)NC(=O)[C@H]([C@@H](C)CC)NC(=O)[C@H](Cc2ccccc2)NC(=O)[C@H](CCC(=O)O)NC(=O)[C@H](CCCNC(=N)N)NC(=O)CNC(=O)[C@@H](NC(=O)[C@H](CC(C)C)NC(=O)[C@H](CCCNC(=N)N)NC(=O)[C@@H](NC(=O)CNC(=O)[C@H](Cc2ccc(O)cc2)NC(=O)[C@@H]2CCCN2C(=O)[C@H](C)NC(=O)[C@H](C)NC(=O)[C@H](CCCNC(=N)N)N[C@H](CO)Cc2c[nH]c3ccccc23)C(C)C)CSSC[C@@H](C(=O)O)NC(=O)[C@H](CC(C)C)NC(=O)[C@H](CO)NC(=O)[C@H](CO)NC1=O | 331 | 13.2 | 282
